Entries after “also recorded” stand apart in the source; their conditions may differ.

Results on three molecules are retold here after PMC11443182 (Science signaling, 2024).

For assay [1], the system named is WT and mutant AT1Rs (p-ERK/t-ERK) in GqKO cells. In words: ERK phosphorylation Western blot, HEK293 GqKO cells, WT and mutant AT1Rs. Format: cell-based, human. Conditions: for ERK activation in GqKO cells: HEK293 GqKO cells vs WT cells, AngII 1 μM, TRV023 10 μM, Telm 10 μM. Summed up:
(§1)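 Receptor constructs (plasmid amounts adjusted to equalise receptor expression by radioligand binding) transfected with lipofectamine 2000 into cells grown in MEM with 10% FBS. […] RIPA lysis with protease/phosphatase inhibitors, 1 h at 4°C. SDS-PAGE/PVDF; phospho-ERK1/2 (1:1000) normalised to total ERK1/2 (1:2000).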
For orientation: Immunoblotting shows a protein as a band on a membrane.

A further assay relates to AT1R / β-arrestin. Conditions: receptor "pre-phosphorylated"; AngII vs TRV023; cited from earlier work.
The subject of assay [2] is WT AT1R. Put plainly: Intramolecular FlAsH BRET. Format: cell-based, human. The settings on record: HEK293 cells, AngII 1 μM, TRV023 10 μM, 10 min, N=4. In short, it runs like this: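 HEK293 cells were Fugene HD-cotransfected with 1.5 µg AT1R and 0.1 µg of each rLuc–β-arrestin2–FlAsH construct. At 48 h cells in HBSS were labeled with 2.5 µM TC-FlAsH (or mock) for 30 min at RT, washed in BAL buffer and plated at 100,000/well. […] Six readings were taken (440–480 / 525–585 nm). Net BRET was calculated after mock-label and vehicle subtraction; N=4.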
On the technique in general: In BRET a luciferase serves as donor, and the signal depends on an acceptor being close.

The next assay deals with AT1R / GRKs. The settings on record: cited from earlier work.
Assay [3] has as its system WT and mutant AT1Rs (nuclear ERK activity). In words: Nuclear ERK BRET. Type of assay: cell-based, human.
The next assay concerns AT1R mutants / GRK3. Put plainly: GRK3 recruitment BRET assay, AT1R mutants. Format: cell-based, human. Conditions: GRKΔ4 cells; AngII 1 μM, TRV023 10 μM; 5 min. In short, it runs like this: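 HEK293 cells lacking GRK2/3/5/6 PEI-transfected with WT or mutant AT1R-Rluc8 (DNA adjusted to equalise expression) and 1 µg GRK3-YFP (C-terminal tag). Replated after 24 h at 50,000/well in starvation MEM with 2% FBS. […] Read at 37°C, 530/480 nm; net BRET = ligand minus vehicle.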

For assay [4], the system named is AT1R C-terminal tail mutants (p-ERK/t-ERK). In words: ERK phosphorylation Western blot, HEK293 cells, AT1R mutants. Format: cell-based, human. Conditions: 10 min, N=8-9. Summed up: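 HEK293 cells in 6-well plates were lipofectamine 2000-transfected with WT or mutant AT1R, with DNA adjusted to matched expression. Medium was refreshed on day 1. […] RIPA lysates with protease/phosphatase inhibitors were run on SDS-PAGE/PVDF and probed for phospho-ERK1/2 (1:1000) versus total ERK1/2 (1:2000) overnight at 4 °C.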

In the next assay the test system is AT1R mutants / GRK2. Put plainly: GRK2 recruitment BRET assay, AT1R mutants. Format: cell-based, human. The settings on record: GRKΔ4 cells; AngII 1 μM, TRV023 10 μM; 5 min. In short, it runs like this: (§2)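 GRK2/3/5/6-null HEK293 cells were PEI-transfected with WT or mutant AT1R-Rluc8 (DNA adjusted to match expression) plus 1 µg C-terminally YFP-tagged GRK2. After 24 h they were plated at 50,000/well in 2% FBS starvation MEM. […] Plates were read at 37 °C (530/480 nm), and net BRET was taken as ligand minus vehicle.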

Assay [5] concerns AT1R C-terminal tail mutants (PROX, MID, DIST, NULL). Put plainly: DiscoverX active endocytosis assay. Type of assay: cell-based, human. Conditions: U2OS cells; β-arrestin2-EA; 3 h 37 °C; chemiluminescence; N=3. In short, it runs like this:
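U2OS cells stably expressing β-arrestin2-EA and endosome-localized PK were transfected with WT or mutant AT1R, replated next day at 35,000 cells/well, and treated with ligands 3 h at 37 °C two days post-transfection. PathHunter detection reagents were added with 1 h RT incubation, then β-gal complementation chemiluminescence was read. Results are expressed as fold of untreated cells.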

Assay [6] shares this test system. In words: β-arrestin recruitment BRET assay, AT1R C-terminal tail mutants. Format: cell-based, human. The settings on record: HEK293 cells, 10 min, 37 °C, N=5.
Assay [7] deals with FLAG-tagged human WT AT1R. Format: cell-based. The settings on record: AngII 1 μM, TRV023 10 μM, 10 min, N=5. In short, it runs like this:
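Expi293F cells with inducible N-terminal FLAG-human AT1R (~2.5×10^6 density) were induced 30–36 h with doxycycline 4 µg/mL plus 5 mM butyrate, with expression checked by radioligand binding. […] Receptor was solubilized in MNG/CHS buffer with 1 µM losartan and PhosSTOP, purified on M1 anti-FLAG (EDTA/FLAG-peptide elution), TCA-precipitated, then reduced (TCEP) and alkylated (iodoacetamide) in 8 M urea/EPPS pH 8.5.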

The subject of a further assay is WT AT1R (p-ERK/t-ERK). Put plainly: ERK phosphorylation Western blot, HEK293 cells, WT AT1R. Format: cell-based, human. The settings on record: AngII 1 μM, TRV023 10 μM, 10 min, N=8-9. Summed up: as §1
The test system of assay [8] is AT1R mutants (Ca2+ response). Put plainly: FLIPR Ca2+ assay, AT1R mutants. Type of assay: cell-based, human. Conditions: HEK293T cells; AngII serial doses, 37 °C; AUC; n=5. Summed up: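 HEK293T cells (500,000/well) were transfected 24 h after seeding with WT, or adjusted amounts of PROX or MID AT1R giving equal expression. Next day they were replated at 50,000/well overnight and loaded with Calcium 6 dye 2 h at 37 °C.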

The subject of a further assay is AT1R WT / GRK2. Put plainly: GRK2 recruitment BRET assay, WT AT1R. Conditions: GRKΔ4 cells; AngII 1 μM, TRV023 10 μM; 5 min. Format: cell-based, human. Summed up:
as §2

Assay [9] relates to AT1R-PROX mutant (nuclear ERK activity). In words: Nuclear ERK BRET. Format: cell-based, human. The settings on record: HEK293T cells; AngII 1 μM; 5 min; vs WT receptor. In short, it runs like this: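 WT or mutant AT1R (DNA adjusted for expression) PEI-co-transfected with 50 ng nuclear-localised EKAR biosensor with a NanoLuciferase donor. After 24 h, replated at 50,000/well in starvation MEM with 0.5% FBS, ± PTX 200 ng/mL. […] Read at 37°C, 530/480 nm; net BRET = ligand minus vehicle.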

The subject of assay [10] is AT1R C-terminal tail mutants (PROX, MID, DIST, NULL). Put plainly: Intramolecular FlAsH BRET. Type of assay: cell-based, human. The settings on record: HEK293 cells, 10 min, N=4.
Assay [11] shares this test system. Put plainly: β-arrestin1 endocytosis BRET assay, AT1R mutants. Format: cell-based, human. Conditions: HEK293 cells; β-arrestin1-RlucII/FYVE; 25 min 37 °C; N=4. Summed up:
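HEK293 cells coexpressing WT or mutant AT1R, β-arrestin1-RlucII and endosomal FYVE-eGFP were reseeded next day on poly-L-ornithine plates (~25,000/well). […] Coelenterazine 400a (5 µM final) was added 2 min before reading (410/80 and 515/30 nm). Results are given as fold of untreated BRET; N=4.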

Assay [12] deals with WT AT1R. Put plainly: β-arrestin recruitment BRET assay, WT AT1R. Conditions: HEK293 cells; WT AT1R-RLuc8, β-arrestin2-eGFP; 10 min, 37 °C; N=5. Format: cell-based, human. For orientation: Arrestin recruitment assays detect the binding of arrestin to an activated receptor.
A further assay has as its system AT1R mutants (Gq). Put plainly: G protein activation TRUPATH BRET assay. Type of assay: cell-based, human. The settings on record: AngII concentration response; any of the AT1R mutants.

For the molecule `CCCc1nc2c(C)cc(-c3nc4ccccc4n3C)cc2n1Cc1ccc(-c2ccccc2C(=O)O)cc1` [Telm, telmisartan], the “ERK activation in GqKO cells” value in assay [1] (10 min, N=7-8) is “did not induce ERK activation”.

“angiotensin II (DRVYIHPF; Angiotensin-2; UniProt P01019 25-32, looked up) [AngII]”: the “allosteric interaction with β-arrestin” value in the assay with AT1R / β-arrestin was “somewhat stronger allosteric interaction with β-arrestin than does TRV023”. Also, the “β-arrestin2 conformation, six FlAsH sensor profile” value with WT AT1R [2] was “distinct β-arrestin conformations”. In addition, the “FlAsH4 BRET signal” value in the assay on WT AT1R [2] (Telm 10 μM) was “significant decrease in BRET compared to the shape profile induced by Telm”. Besides, the GRK recruitment entry in the assay on AT1R / GRKs was “recruits GRK2/3 and GRK5/6”. The “nuclear ERK activation” value in [3] (HEK293T cells, AT1R WT and all AT1R mutants, AngII 1 μM, 5 min, net BRET) is given as “increase in ERK activation”. In addition, in the assay with AT1R mutants / GRK3, the “GRK3 recruitment, MID mutant” value is on record as “impaired in response to TRV023, but not AngII”. Further, the “ERK phosphorylation, AT1R-MID” value in assay [4] (AT1R-MID vs WT AT1R) is “somewhat higher activation of ERK phosphorylation”. The “ERK phosphorylation, all phosphorylation-deficient mutants” value in [4] (AngII 1 μM, TRV023 10 μM) is on record as “largely similar to that of the WT AT1R”. For the same molecule, in the assay with AT1R mutants / GRK2, the “GRK2 recruitment, DIST mutant” value was “significantly impaired”; the “GRK2 recruitment, MID mutant” value is recorded as “significantly impaired”; the “GRK2 recruitment, PROX mutant” value is given as “robust recruitment”. For the same molecule, in assay [5], the “AT1R internalization: requirement of DIST phosphorylation” value was “largely dispensable”; the “AT1R internalization: requirement of PROX and MID phosphorylation” value is “required for AT1R internalization”. In assay [6] (AT1R-DIST mutant), the “β-arrestin recruitment (net BRET), AT1R-DIST” value was “robust β-arrestin recruitment”. Moreover, the “reduction of β-arrestin recruitment, MID sites mutated” value in [6] (AT1R-MID mutant) came out at 50%. For the same molecule, the “reduction of β-arrestin recruitment, PROX sites mutated” value in assay [6] (AT1R-PROX mutant) is 50%. Besides, the “phosphorylation in DIST region” value in [7] (DIST region) was “comparable amounts of phosphorylation in the DIST region”. In assay [7] (PROX: Ser326, Ser328, Ser331, Thr332), the “phosphorylation in PROX region” value is on record as “The magnitude of increase was greatest in the proximal region of the tail; also recorded: the greatest increase in receptor phosphorylation occurred in the PROX region”. For the same molecule, the “ERK phosphorylation (p-ERK/t-ERK)” value in the assay with WT AT1R (p-ERK/t-ERK) is listed as “significant increase in ERK phosphorylation”. Further, in [8], the “EC50 of Ca2+ response” value is recorded as “no difference in EC50” and the “maximal Ca2+ response, AT1R-PROX” value is recorded as “reduced maximal Ca^2+ response”. Also, in the assay with AT1R WT / GRK2, the “GRK2 recruitment, AT1R WT” value is “robust recruitment”. For the same molecule, in [9], the “nuclear ERK response, PROX mutant” value is “significantly impaired ERK response compared to WT receptor”. Further, the “β-arrestin2 FlAsH profile, AT1R-DIST” value in assay [10] is recorded as “more comparable to that of the WT AT1R”. For the same molecule, the “AT1R internalization: requirement of DIST phosphorylation” value in assay [11] is recorded as “largely dispensable”. Moreover, the “β-arrestin recruitment (net BRET)” value with WT AT1R [12] is “robust β-arrestin recruitment”. Moreover, in the assay with AT1R mutants (Gq), the “EC50 of G protein activation, AT1R mutants” value was “No difference in EC50”. For the same molecule, in [1] (10 min, N=7-8), the “ERK activation in GqKO cells” value is “substantially lower in GqKO cells compared to WT cells”. In addition, the “ERK activation in GqKO cells, PROX mutant” value in [1] (HEK293 GqKO cells, AT1R-PROX, 10 min, N=7-8) is recorded as “most impairment relative to WT cells; also recorded: more substantially diminished in cells lacking Gq”.

In the case of pertussis toxin [PTX], the “PTX block of AngII-stimulated nuclear ERK” value in assay [3] (PTX 200 ng/mL pretreatment, stimulated by AngII, WT and mutant receptors) is listed as “about 50%”. Besides, the “PTX block of TRV023-stimulated nuclear ERK” value in [3] (PTX 200 ng/mL pretreatment, stimulated by TRV023, WT and mutant receptors) is on record as “about 50%”. Besides, the “inhibition of AngII-induced ERK activation by PTX” value in assay [1] (GqKO cells, PTX pretreatment before AngII, WT and mutant AT1Rs) is “largely blocked AngII-induced ERK activation”.
